# According to ChEMBL document CHEMBL1914423, “New imidazo[2,1-b]thiazole derivatives: synthesis, in vitro anticancer evaluation, and in silico studies” (Eur J Med Chem, 2011):
# Legend:
# Type in all cases: functional
# [1] = system: K562; test: Anticancer activity against human K562 cells after 48 hrs by SRB assay; conditions: K562, 48 h
# Procedure, shortened: (§1)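 NCI five-dose screen. Cells in RPMI 1640 with 5% FBS and 2 mM L-glutamine, seeded at 5000–40,000 cells/well according to doubling time, then pre-incubated 24 h at 37 °C in 5% CO2. Drugs dissolved in DMSO, five concentrations by 10-fold or 1/2-log dilution. Cells fixed with TCA, SRB-stained, A515 read. IC50 solved from [(Ti−Tz)/(C−Tz)]×100 = 50.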
# [2] = system: MOLT-4; test: Anticancer activity against human MOLT4 cells after 48 hrs by SRB assay; conditions: MOLT-4, 48 h
# [3] = system: SR; test: Anticancer activity against human SR cells after 48 hrs by SRB assay
# Procedure, shortened: (§2)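 NCI-60 five-dose mode: cells in RPMI 1640 with 5% FBS and 2 mM glutamine, plated at 5000–40,000 cells/well, and preincubated 24 h, with time-zero plates TCA-fixed. Drug given at five concentrations (10-fold or ½-log serial dilutions). Cold TCA fixation 60 min at 4 °C, SRB stain, Tris solubilization, A515. IC50 taken where [(Ti−Tz)/(C−Tz)]×100 = 50.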
# [4] = system: A549; test: Anticancer activity against human A549 cells after 48 hrs by SRB assay; conditions: A549, 48 h; procedure, shortened: as §1
# [5] = system: EKVX; test: Anticancer activity against human EKVX cells after 48 hrs by SRB assay; procedure, shortened: as §1
# [6] = system: HOP-92; test: Anticancer activity against human HOP92 cells after 48 hrs by SRB assay; conditions: HOP-92, 48 h; procedure, shortened: as §1
# [7] = system: NCI-H322M; test: Anticancer activity against human NCI-H322M cells after 48 hrs by SRB assay
# [8] = system: NCI-H522; test: Anticancer activity against human NCI-H522 cells after 48 hrs by SRB assay; conditions: NCI-H522, 48 h
# [9] = system: COLO 205; test: Anticancer activity against human COLO205 cells after 48 hrs by SRB assay; conditions: COLO 205, 48 h; procedure, shortened: as §1
# [10] = system: HCC 2998; test: Anticancer activity against human HCC2998 cells after 48 hrs by SRB assay; conditions: HCC 2998, 48 h; procedure, shortened: as §1
# [11] = system: HCT-116; test: Anticancer activity against human HCT116 cells after 48 hrs by SRB assay; conditions: HCT-116, 48 h; procedure, shortened: as §1
# [12] = system: KM12; test: Anticancer activity against human KM12 cells after 48 hrs by SRB assay; conditions: KM12, 48 h; procedure, shortened: as §1
# [13] = system: SF-295; test: Anticancer activity against human SF295 cells after 48 hrs by SRB assay; conditions: SF-295, 48 h
# [14] = system: SNB-75; test: Anticancer activity against human SNB75 cells after 48 hrs by SRB assay; conditions: SNB-75, 48 h
# [15] = system: U-251; test: Anticancer activity against human U251 cells after 48 hrs by SRB assay; conditions: U-251, 48 h; procedure, shortened: as §2
# [16] = system: M14; test: Anticancer activity against human M14 cells after 48 hrs by SRB assay; conditions: M14, 48 h; procedure, shortened: as §1
# [17] = system: MDA-MB-435; test: Anticancer activity against human MDA-MB-435 cells after 48 hrs by SRB assay; conditions: MDA-MB-435, 48 h; procedure, shortened: as §1
# [18] = system: SK-MEL-2; test: Anticancer activity against human SK-MEL-2 cells after 48 hrs by SRB assay; conditions: SK-MEL-2, 48 h
# [19] = system: OVCAR-3; test: Anticancer activity against human OVCAR3 cells after 48 hrs by SRB assay; conditions: OVCAR-3, 48 h
# [20] = system: A498; test: Anticancer activity against human A498 cells after 48 hrs by SRB assay; conditions: A498, 48 h; procedure, shortened: as §1
# [21] = system: ACHN; test: Anticancer activity against human ACHN cells after 48 hrs by SRB assay; procedure, shortened: as §1
# [22] = system: RXF 393; test: Anticancer activity against human RXF393 cells after 48 hrs by SRB assay; conditions: RXF 393, 48 h
# [23] = system: TK-10; test: Anticancer activity against human TK10 cells after 48 hrs by SRB assay; conditions: TK-10, 48 h; procedure, shortened: as §2
# [24] = system: PC-3; test: Anticancer activity against human PC3 cells after 48 hrs by SRB assay; conditions: PC-3, 48 h
# [25] = system: DU-145; test: Anticancer activity against human DU145 cells after 48 hrs by SRB assay; conditions: DU-145, 48 h; procedure, shortened: as §1
# [26] = system: MCF7; test: Anticancer activity against human MCF7 cells after 48 hrs by SRB assay; conditions: MCF7, 48 h; procedure, shortened: as §1
# [27] = system: MDA-MB-231; test: Anticancer activity against human MDA-MB-231 cells after 48 hrs by SRB assay; conditions: MDA-MB-231, 48 h; procedure, shortened: as §1
# [28] = Anticancer activity against human Hs 578T cells after 48 hrs by SRB assay; procedure, shortened: as §1
# [29] = system: T47D; test: Anticancer activity against human T47D cells after 48 hrs by SRB assay; procedure, shortened: as §2
# [30] = system: MDA-MB-468; test: Anticancer activity against human MDA-MB-468 cells after 48 hrs by SRB assay; conditions: MDA-MB-468, 48 h
# [31] = read-out: LC50 (the source's name)
smiles,measurement,setting,value
COc1cccc(-c2nc3sccn3c2-c2ccnc(NCCNC(=O)Nc3cccc(C(F)(F)F)c3)n2)c1,GI50,[1],3.48 µM
same,TGI,[1],> 100 µM
same,CC50,[1]; [31],> 100 µM
same,GI50,[2],3.27 µM
same,TGI,[2],9.94 µM
same,CC50,[2]; [31],> 100 µM
same,GI50,[3],3.75 µM
same,TGI,[3],29.7 µM
same,CC50,[3]; [31],> 100 µM
same,GI50,[4],3.82 µM
same,LC50 (concentration giving 50% net tumour cell kill),[4],> 100 µM
same,TGI,[4],17.1 µM
same,GI50,[5],3.55 µM
same,LC50,[5],> 100 µM
same,TGI,[5],59.6 µM
same,GI50,[6],0.853 µM
same,TGI,[6],9.47 µM
same,CC50,[6]; [31],> 100 µM
same,GI50,[7],7.23 µM
same,TGI,[7],> 100 µM
same,CC50,[7]; [31],> 100 µM
same,GI50,[8],2.67 µM
same,TGI,[8],8.51 µM
same,CC50,[8]; [31],86.5 µM
same,GI50,[9],5.37 µM
same,TGI,[9],19.2 µM
same,CC50,[9]; [31],58 µM
same,GI50,[10],3.75 µM
same,TGI,[10],18.7 µM
same,CC50,[10]; [31],> 100 µM
same,GI50,[11],3.45 µM
same,TGI,[11],11.6 µM
same,CC50,[11]; [31],> 100 µM
same,GI50,[12],3.36 µM
same,TGI,[12],10.1 µM
same,CC50,[12]; [31],39.3 µM
same,GI50,[13],2.8 µM
same,TGI,[13],14.9 µM
same,CC50,[13]; [31],> 100 µM
same,GI50,[14],3.41 µM
same,TGI,[14],21.7 µM
same,CC50,[14]; [31],> 100 µM
same,GI50,[15],3.95 µM
same,TGI,[15],19.8 µM
same,CC50,[15]; [31],> 100 µM
same,GI50,[16],2.96 µM
same,TGI,[16],8.48 µM
same,CC50,[16]; [31],29.2 µM
same,GI50,[17],2.95 µM
same,TGI,[17],12.3 µM
same,CC50,[17]; [31],> 100 µM
same,GI50,[18],2.03 µM
same,TGI,[18],4.46 µM
same,CC50,[18]; [31],9.78 µM
same,GI50,[19],4.22 µM
same,TGI,[19],20.3 µM
same,CC50,[19]; [31],> 100 µM
same,GI50,[20],2.44 µM
same,TGI,[20],17.5 µM
same,CC50,[20]; [31],> 100 µM
same,GI50,[21],3.17 µM
same,TGI,[21],19.1 µM
same,CC50,[21]; [31],> 100 µM
same,GI50,[22],1.77 µM
same,TGI,[22],3.65 µM
same,CC50,[22]; [31],7.49 µM
same,GI50,[23],3.6 µM
same,TGI,[23],18.8 µM
same,CC50,[23]; [31],> 100 µM
same,GI50,[24],2.47 µM
same,TGI,[24],11.9 µM
same,CC50,[24]; [31],> 100 µM
same,GI50,[25],5.13 µM
same,TGI,[25],95.5 µM
same,CC50,[25]; [31],> 100 µM
same,GI50,[26],3.12 µM
same,TGI,[26],13.3 µM
same,CC50,[26]; [31],> 100 µM
same,GI50,[27],3.47 µM
same,TGI,[27],12 µM
same,CC50,[27]; [31],> 100 µM
same,GI50,[28],3.15 µM
same,TGI,[28],29 µM
same,CC50,[28]; [31],> 100 µM
same,GI50,[29],3.77 µM
same,TGI,[29],13.8 µM
same,CC50,[29]; [31],61 µM
same,GI50,[30],2.63 µM
same,TGI,[30],10.4 µM
same,CC50,[30]; [31],> 100 µM
